Rows were chosen to be rich in hits. Some 3.9% of all compounds tested hit in one or more screens of this group.
ANO1 block: blocks the mouse calcium-activated chloride channel TMEM16A. Q8BHY3. HEK293 TMEM16A/YFP iodide influx fluorescence, ionomycin. normalized B-score (activity score, 25-100; higher = stronger inhibition) at 10 µM. hit rate 1.2% among 310,000;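 active = ratio plate-corrected score three or more library SD toward inhibition, starting fluorescence score within five deviations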;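 note: score derived from kinetic fluorescence span divided by baseline fluorescence per well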
TAAR1 antag: antagonists of human TAAR1. CHO RD-HGA16 TAAR1, Fluo-8 calcium fluorescence, antagonist. hit rate 1.5% among 360,000. AID 624466. inhibition, % at 3 µM. Q96RJ0;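 active = inhibition above a per-plate cutoff, the mean inhibition of test compounds on that plate plus 3 SD, cut at about 49% in these data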;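 note: 0% = DMSO plus EC80 beta-PEA response and 100% = DMSO alone without agonist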
Target sequence (Q96RJ0 whole entry, looked up): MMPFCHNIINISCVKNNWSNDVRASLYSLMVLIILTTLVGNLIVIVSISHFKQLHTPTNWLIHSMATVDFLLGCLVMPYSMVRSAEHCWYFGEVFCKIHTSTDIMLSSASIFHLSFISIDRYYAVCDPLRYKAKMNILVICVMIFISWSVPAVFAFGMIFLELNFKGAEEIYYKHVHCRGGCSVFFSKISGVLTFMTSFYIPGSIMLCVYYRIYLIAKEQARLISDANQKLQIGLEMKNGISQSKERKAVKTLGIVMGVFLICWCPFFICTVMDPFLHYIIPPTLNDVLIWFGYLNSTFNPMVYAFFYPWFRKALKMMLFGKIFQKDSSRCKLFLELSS
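Test system – hTAAR1-expressing CHO RD-HGA16 cells, Gα16-coupled · Reagent – β-PEA at EC80 concentration, post-compound challenge · Compound dosing – 3 µM, single point · Timing – 140 s kinetic read after compound, 140 s after agonist · Detection – Fluo-8 intracellular calcium dye fluorescence, real-time kinetic reads · Control set – DMSO and EC80 PEA controls · Repeats – n of 1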
TMEM16A act: activates or potentiates the mouse TMEM16A chloride channel; B-score at 10 µM; AID 623877; hit rate 0.3% among 340,000; Q8BHY3; HEK293 TMEM16A/YFP-H148Q/I152L, iodide quench fluorescence; hits give low values;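 active = fluorescence-ratio B-score plate-corrected deviation score at least 3 library SD below zero, with starting fluorescence score within 5 deviations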;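 note: channel opened by trigger with iodide after compound preincubation; score built on the fluorescence ratio of max minus min over baseline; more negative score means more quench and so TMEM16A activation or potentiation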
CRFR2-BP antag: antagonists of CRF-binding protein/CRF-R2 receptor complex; inhibition, % at 11.8 µM; hit rate 0.59% among 350,000; HEK293 CRF-R2/CRF-BP, CRF-induced calcium fluorescence; AID 588475;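 active = inhibition of the ligand-induced calcium signal above about 50% at the single tested concentration, limit read from the data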
CRFR2-BP ag: agonists of human CRF-binding protein/CRF-R2 receptor complex | activation, % at 13.2 µM | hit rate 0.46% among 350,000 | HEK293 CRF-R2/CRF-BP, calcium dye fluorescence (FLIPR); percent of saturating CRF peptide response;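 active = activation of at least 50%, plus an integration ratio under a set limit after plate pattern correction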;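 note: plate controls were neutral control wells without compound for no effect and CRF at EC100 for full effect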
TAAR1 ag: human TAAR1 agonism. Q96RJ0. activation, % at 3 µM. AID 624467. hit rate 0.99% among 360,000. CHO RD-HGA16 TAAR1, Fluo-8 calcium fluorescence; vehicle wells 0%, saturating PEA agonist 100%;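 active = activation above the mean activation of all test compounds in the run plus 3 SD, cut at about 38% in these data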
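Assay system: CHO-derived RD-HGA16 cells with stable Gα16 and human TAAR1; timing: 17-24 h seeding, 75 min 37 °C dye, 30 min RT; read-out: % activation from peak over basal fluorescence ratio, DMSO-to-PEA scaled; measured by: kinetic Fluo-8 calcium fluorescence; benchmarks: low control DMSO, high control PEA (EC100); doses: 3 µM single concentration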
TMEM16A reconf: reconfirmed blocker of mouse TMEM16A calcium-activated chloride channel. inhibition, % at 10 µM. HEK293 TMEM16A/YFP-H148Q, iodide quench fluorescence; ionomycin added to raise cell calcium. hit rate 39% among 2,300. shares compounds with ANO1 block;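 active = mean duplicate percent inhibition, scaled so buffer wells are 0 and the reference blocker 100, over three buffer SD above buffer mean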
HEK293 Ca mobil: counter-screen for TMEM16A inhibitors: effect on calcium mobilization; hit rate 2% among 2,300; calcium response (% of ionomycin), % at 10 µM; TMEM16A/YFP HEK293, Fluo4 calcium mobilization; shares compounds with ANO1 block; AID 652231;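 active = duplicate-averaged calcium signal over 20% of the ionomycin maximum, relative to buffer baseline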;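 note: each well's signal is peak minus trough fluorescence divided by its pre-addition baseline; 0% = buffer wells and 100% = ionomycin wells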
Parental YFP cnt: acts in parental YFP-HEK293 cells lacking TMEM16A, counter-screen | shares compounds with ANO1 block | iodide YFP quench, ionomycin | YFP ratio F(max-min)/F0 at 10 µM | 2,300 tested, under 10 active | AID 652233;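 active = yellow fluorescent protein signal ratio exceeding the buffer control mean by over 5 SD of those controls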;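 note: ratio is mean of duplicate wells from kinetic YFP trace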
ClC-1 rat inh: selectivity of TMEM16A inhibitors: inhibition of rat ClC-1 chloride channel | shares compounds with ANO1 block | CHO ClC-1-YFP, iodide influx fluorescence quench; iodide control reads 0, buffer control 100 | ratio percent, % at 10 µM | 2,300 tested, under 10 active;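 active = duplicate-mean ratio percent above the mean of iodide-only control wells, which defines zero, plus 5 of their SD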;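 note: higher percent means stronger block of ClC-1 iodide influx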
* hit, by the source's call; i = inactive; / = not tested or not shown.

SMILES	ANO1 block	TAAR1 antag	TMEM16A act	CRFR2-BP antag	CRFR2-BP ag	TAAR1 ag	TMEM16A reconf	HEK293 Ca mobil	Parental YFP cnt	ClC-1 rat inh
CCCN(CCC)CCN1C(=O)C2C(C(=O)Nc3cccc(SC)c3)C3C=CC2(O3)C1C(=O)NC1CCCCC1 (stereo not given)	100*	5	i	-17	-1	0	i	i	-1.1	-1
CCNC(=O)O/N=C1\CCCCC1c1ccc([N+](=O)[O-])cc1[N+](=O)[O-] (stereo not given)	i	-6	i	10	6	2	/	/	/	/
N#Cc1ccc(NC(=O)Cn2cnc(S(=O)(=O)N3CCc4ccccc43)c2)cc1	i	-16	i	-4	-1	3	/	/	/	/
Cc1ccc(NC(=O)CCN2CCC(C(N)=O)CC2)cc1	i	5	i	9	-2	-1	/	/	/	/
O=C(CSc1ccc2nnc(-c3ccccc3)n2n1)NCc1ccco1	100*	5	i	-24	4	5	i	i	-0.97	-7
Cc1ccc(C(C)NC(=O)c2c(C)noc2C)cc1C (stereo not given)	25*	14	i	20	-3	8	i	i	-1	-10
CC(C)c1ccccc1OCC(=O)NCC(c1cccs1)N1CCOCC1 (stereo not given)	100*	37	i	-12	0	11	34%*	i	-1.3	-3
CCCN(CCC)S(=O)(=O)c1ccc(C(=O)N2CCCc3ccccc32)cc1	100*	46	i	-27	0	18	i	i	-1	-12
Cc1csc2c(N3CCN(C(=S)Nc4ccc(C(F)(F)F)cc4)CC3)ncnc12	100*	38	i	-17	2	47*	i	i	-1.1	-18
O=C(c1ccco1)[C@@H]1[C@@H]2C(=O)N(c3ccc(F)cc3)C(=O)[C@@H]2[C@H]2C=Cc3ccccc3N21	i	14	i	-16	3	2	/	/	/	/
O=C(Nc1ccc(Cl)cc1)c1cc2nc(-c3ccco3)cc(C(F)(F)F)n2n1	i	9	i	-24	0	1	/	/	/	/
COc1cccc(-c2c(C#N)c(N)nc3c2c(C)nn3-c2ccccc2)c1O	100*	8	i	-12	3	1	45%*	i	-0.9	-10
C/C=C1\COC(C(=O)NCc2ccccc2)(C(F)(F)F)C=C1C=C(C)C (stereo not given)	100*	23	i	8	2	2	i	i	-1.3	-13
CN(CC(=O)N1CCc2ccccc2C1)c1ccccc1	i	-8	i	-7	-1	0	/	/	/	/
COc1ccc(NC(=O)Cn2nnc(-c3ccccc3NS(=O)(=O)c3ccccc3)n2)cc1	100*	/	i	2	0	/	38%*	i	-0.84	-20
N#Cc1c(C(F)(F)F)cc(=O)n2c1[nH]c1ccccc12	100*	1	i	27	38	12	35%*	22%*	-1	-20
O=C(Nc1nc(-c2cc(Cl)sc2Cl)cs1)c1ccc(Br)s1	25*	-9	i	20	-3	1	i	i	-1	-11
CC(C)C(c1nnnn1Cc1ccco1)N1CCN(C2CCCC2)CC1 (stereo not given)	i	9	i	0	1	1	/	/	/	/
Cc1nc(SCc2nc3ccccc3[nH]2)c2oc3ccc(Br)cc3c2n1	/	2	i	13	0	-1	/	/	/	/
